The list is not random: actives were taken first. Their share in the collection is about 0.99%.
ABCG2 block – blocks JC-1 efflux by human ABCG2 transporter; Q9UNQ0; IgMXP3 cells, flow cytometry; inhibition, % at 6.6 µM; 190,000 tested, 0.1% active;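 active means inhibition above 80%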
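Test system: IgMXP3 (ABCG2) plus far-red-tagged CCRF-Adr (ABCB1) cells / Amount: 3 million cells/mL in well / Reagent: JC-1 transporter substrate / Timing: 10 min compound exposure, 25 °C / Signal: flow cytometry, 530 nm JC-1 signal / Read-out: percent efflux inhibition, scaled nicardipine 100% to DMSO 0% / Benchmarks: nicardipine as high control, DMSO as low control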
Tn6 DDE FP – disrupts Tn6 cyclic peptide binding to fibrin D-Dimer-E complex. P02675. Fibrin DD(E) TRITC-Tn6 fluorescence polarization displacement. inhibition, % at 8.3 µM. 370,000 tested, 0.21% active;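 active means inhibition above a per-campaign cutoff: mean of compounds within control limits plus 3 SD, cut at about 15% in these data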
GRK2 inh – inhibitors of human GRK2 displacing RNA aptamer; P25098; 330,000 tested, 0.59% active; AID 488847; inhibition of aptamer binding, % at 10 µM; bead flow cytometry, FAM-aptamer displacement from GRK2;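 active means inhibition of aptamer binding above 40%, roughly 3 SD of noise, on plates passing a quality check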;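 further: median bead fluorescence of bound FAM aptamer so fluorescent compounds give negative values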
ABCB1 block – human ABCB1 inhibition, ABCG2 as counter-screen; CCRF-Adr cells, JC-1 efflux, flow cytometry; 190,000 tested, 0.067% active; P08183; AID 1326; inhibition, % at 6.6 µM; in the data active means inhibition above about 40%;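 further: higher value means more JC-1 retained so stronger ABCB1 efflux block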
Target sequence (P08183 whole entry, looked up): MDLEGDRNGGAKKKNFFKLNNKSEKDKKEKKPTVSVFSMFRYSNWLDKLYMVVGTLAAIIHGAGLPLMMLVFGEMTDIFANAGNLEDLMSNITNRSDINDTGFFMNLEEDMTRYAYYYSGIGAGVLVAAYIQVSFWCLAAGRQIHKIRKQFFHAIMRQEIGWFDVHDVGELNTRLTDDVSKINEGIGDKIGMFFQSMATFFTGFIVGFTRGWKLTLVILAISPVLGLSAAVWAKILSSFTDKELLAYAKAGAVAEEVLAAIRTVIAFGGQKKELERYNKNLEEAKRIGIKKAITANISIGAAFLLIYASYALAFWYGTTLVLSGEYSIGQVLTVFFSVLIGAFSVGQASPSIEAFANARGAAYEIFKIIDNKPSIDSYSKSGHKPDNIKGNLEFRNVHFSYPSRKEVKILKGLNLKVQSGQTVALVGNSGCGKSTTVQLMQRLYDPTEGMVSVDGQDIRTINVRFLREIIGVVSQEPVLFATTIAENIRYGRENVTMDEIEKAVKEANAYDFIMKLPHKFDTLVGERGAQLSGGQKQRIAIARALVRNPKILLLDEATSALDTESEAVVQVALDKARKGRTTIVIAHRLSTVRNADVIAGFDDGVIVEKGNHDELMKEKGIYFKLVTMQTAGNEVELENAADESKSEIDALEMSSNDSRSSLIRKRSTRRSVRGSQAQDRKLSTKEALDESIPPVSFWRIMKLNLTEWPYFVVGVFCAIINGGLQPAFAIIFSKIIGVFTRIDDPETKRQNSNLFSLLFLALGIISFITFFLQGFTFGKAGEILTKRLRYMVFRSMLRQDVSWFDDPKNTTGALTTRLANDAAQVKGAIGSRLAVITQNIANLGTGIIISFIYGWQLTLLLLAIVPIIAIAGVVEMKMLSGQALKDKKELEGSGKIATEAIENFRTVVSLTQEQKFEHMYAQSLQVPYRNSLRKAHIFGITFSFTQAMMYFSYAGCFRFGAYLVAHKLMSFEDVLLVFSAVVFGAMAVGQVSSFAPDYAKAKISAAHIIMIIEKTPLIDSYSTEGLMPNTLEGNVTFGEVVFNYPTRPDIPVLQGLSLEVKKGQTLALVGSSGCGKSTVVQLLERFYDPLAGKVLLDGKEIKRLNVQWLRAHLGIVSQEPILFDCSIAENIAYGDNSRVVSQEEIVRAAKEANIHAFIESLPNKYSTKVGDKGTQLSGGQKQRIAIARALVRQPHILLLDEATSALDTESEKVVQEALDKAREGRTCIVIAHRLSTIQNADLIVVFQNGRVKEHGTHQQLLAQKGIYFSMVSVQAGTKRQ
DDE Tn7 FP inh – disrupts Tn7 cyclic peptide binding to fibrin D-Dimer-E complex; 370,000 tested, 0.13% active; FP displacement of FITC-Tn7 peptide from fibrin DD(E); 0% = median of compound wells per plate; inhibition, % at 8.3 µM;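 active means inhibition above the mean of compounds falling within the control limits plus 3 SD of them, cut at about 14% in these data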
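Measure: % inhibition scaled between sample-field median and high-control FP; Test system: human fibrin DD(E); Quantity: 2 µM final DD(E) protein; Doses: one dose, 8.3 µM nominal; Schedule: compound with protein 10 min, then 3 h after probe, room temperature; Detection: fluorescence polarization; Medium: Tris buffer with calcium and detergent, pH 7.8.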
Insulin prom up – MIN6 insulin promoter up-regulation. AID 1625. z-score at 5 µM. 190,000 tested, 0.3% active. MIN6 insulin promoter-GFP reporter, high-content imaging; active compounds read high;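 active means z-score above 3 at 5 µM with at least 500 cells counted in the well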
GRK2 inh confirm – human GRK2 inhibition confirmation, cherry pick 1. shares compounds with GRK2 inh. bead-bound GRK2, FAM-aptamer displacement, flow cytometry. aptamer displacement, % at 10 µM. 2,000 tested, 4% active;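 active means aptamer displacement above 40%, near three times the noise of non-fluorescent compounds, on plates passing quality checks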;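 further: negative values mostly reflect intrinsic compound fluorescence rather than true enhancement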
FAM quench CP1 – quenches fluorescent RNA aptamer, GRK2 hit artifact | shares compounds with GRK2 inh | Carboxyfluorescein RNA aptamer on beads, flow cytometry quenching; active compounds read low | fluorescence response (% of DMSO), % at 10 µM | 2,000 tested, under 10 active;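 active means compounds that quench the bead-bound fluorescent RNA probe, cutting fluorescence to under half of the solvent control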;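 further: counterscreen run without GRK2 so only probe quenching by compound is measured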
GRK2 confirm 2 – confirmation of human GRK2 inhibitors binding RNA aptamer site; shares compounds with GRK2 inh; bead-bound GRK2, FAM-aptamer displacement, flow cytometry; inhibition of aptamer binding, % at 10 µM; 360 tested, under 10 active;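 active means inhibition of aptamer binding above 40%, about triple the noise seen with nonglowing compounds, on plates passing quality control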;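 further: negative values mostly come from compounds that fluoresce themselves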
FAM quench CP2 – quenches fluorescent RNA aptamer, GRK2 hit artifact; shares compounds with GRK2 inh; carboxyfluorescein RNA aptamer beads, flow cytometry quenching; active compounds read low; fluorescence response vs DMSO, % at 10 µM; 360 tested, under 10 active; AID 588494;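 active means response vs DMSO under 50%, meaning signal dropped by over half, treated as fluorescence quencher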;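 further: labelled aptamer on streptavidin beads without GRK2 as a quench counter-screen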
Of the large screens only hits and unclear results are named; the others gave an inactive call (follow-up assays come after a bar, where shown).

Cc1ccc(-n2c(SCC(=O)N/N=C/C=C\c3ccco3)nnc2-c2ccccc2)cc1	none (no result: ABCG2 block, GRK2 inh, ABCB1 block, Insulin prom up)
O=C(Nc1cc(Cl)ccc1N1CCOCC1)c1ccc(N2CCCCC2)c([N+](=O)[O-])c1	GRK2 inh 42 (no result: ABCG2 block, ABCB1 block, Insulin prom up) | GRK2 confirm 2 inactive | FAM quench CP2 inactive
COc1ccc(C2=NO[C@@H]3C(=O)N(c4c(C)cccc4C)C(=O)[C@H]23)cc1OC	none | GRK2 confirm 2 inactive | FAM quench CP2 inactive
CC(=O)Nc1nc2c(ccc3ccccc32)s1	none (no result: ABCG2 block, ABCB1 block, Insulin prom up) | GRK2 confirm 2 inactive | FAM quench CP2 inactive
O=C1C=C(O)CC(c2ccco2)C1 (centres undefined)	GRK2 inh 91 (no result: Insulin prom up) | GRK2 inh confirm inactive | FAM quench CP1 inactive
c1cc2c(cc1Cn1cnnn1)OCO2	none
COc1cccc(OC)c1C(=O)OCC(=O)NCC(C)C	GRK2 inh 96 | GRK2 inh confirm inactive | FAM quench CP1 inactive
COc1cnn(-c2ccc(C)cc2)c(=O)c1Br	none | GRK2 inh confirm inactive | FAM quench CP1 inactive
CN(Cc1ccccc1)S(=O)(=O)c1cccc(C(=O)OCc2cccc(C(F)(F)F)c2)c1	none (no result: ABCG2 block, GRK2 inh, ABCB1 block, Insulin prom up)
CSc1ccccc1NC(=O)N1CCCC(C(=O)c2ccc3c(c2)OCO3)C1 (centres undefined)	GRK2 inh 95 | GRK2 inh confirm inactive | FAM quench CP1 inactive
Cc1ccnc(SCc2cc(=O)c(OC(=O)c3ccc(C#N)cc3)co2)n1	none (no result: ABCG2 block, GRK2 inh, ABCB1 block, Insulin prom up)
CCN(CC(=O)NC1CCS(=O)(=O)C1)C(=O)c1cc(OC)c(OC)c(OC)c1 (centres undefined)	GRK2 inh 60 (no result: ABCG2 block, ABCB1 block, Insulin prom up) | GRK2 inh confirm inactive | FAM quench CP1 inactive
CNC(=O)OCc1nc(SSC(C)(C)C)n(C)c1COC(=O)NC	none (no result: ABCG2 block, GRK2 inh, ABCB1 block, Insulin prom up)
CCOC(=O)C1=C(C)NC(C)=C(C(=O)OCC)C1C(=O)OCC(=O)Nc1ccc(NC(C)=O)cc1	none (no result: ABCG2 block, GRK2 inh, ABCB1 block, Insulin prom up)
COc1ccc(N2C(=O)[C@@H]3C(c4cccnc4)=NO[C@@H]3C2=O)cc1	none (no result: ABCG2 block, ABCB1 block)
CN(c1c2c(nc3ncnn13)CCCC2)C1CCCCC1	none (no result: ABCG2 block, GRK2 inh, ABCB1 block, Insulin prom up)
CCOC(=O)c1c(NC(=O)CC)sc2c1CCN(Cc1ccccc1)C2	none (no result: ABCG2 block, ABCB1 block, Insulin prom up)
Cc1cnc(NC(=O)c2cc(S(=O)(=O)N(C)C)ccc2N2CCCC2)s1	none (no result: ABCG2 block, ABCB1 block, Insulin prom up)
C[C@@H]1ON(C)[C@H]2C[C@H]3c4[nH]c5c(-c6ccc7c(c6)OCO7)cccc5c4CCN3C[C@@H]12	none (no result: ABCG2 block, GRK2 inh, ABCB1 block, Insulin prom up)
CCCC(=O)OC12CCCN(C1)/C(=C/c1cccc(Cl)c1)C2 (centres undefined)	none (no result: ABCG2 block, GRK2 inh, ABCB1 block, Insulin prom up)
COc1ccc(CNC(=O)CCS(=O)(=O)c2ccc3c(c2)NC(=O)C(C)S3)cc1 (centres undefined)	none (no result: ABCG2 block, ABCB1 block, Insulin prom up)
Cc1cc(Cl)c2oc(C(=O)NC3CCC(O)CC3)c(C)c2c1 (centres undefined)	GRK2 inh 65 (no result: ABCG2 block, ABCB1 block, Insulin prom up) | GRK2 inh confirm inactive | FAM quench CP1 inactive
Cc1nnc(SCc2c(Cl)cccc2Cl)n(N)c1=O	GRK2 inh 61 | GRK2 inh confirm inactive | FAM quench CP1 inactive

Screening data (PubChem)
